From ChEMBL document CHEMBL1126762, “Synthesis and anaerobic activity of novel 1-carba-1-dethiacephalosporins” (J Med Chem, 1993)
Converted amounts (≈) assume the structure as drawn.

What was measured:
Eikenella corrodens = assay: Antibacterial activity against anaerobic Bacteroides corrodens 1874; assay type: functional
Procedure, shortened: (§1)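 MIC by agar dilution following the NCCLS M11-A2 (2nd ed.) procedure for antimicrobial testing of anaerobic bacteria.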

Phocaeicola vulgatus = assay: Antibacterial activity against anaerobic Bacteroides vulgatus 1211; assay type: functional; procedure, shortened: as §1
[1] = test system: Bacteroides thetaiotaomicron; assay: Antibacterial activity against anaerobic Bacteroides thetaiotaomicron 1438; assay type: functional; procedure, shortened: as §1
[2] = test system: Prevotella melaninogenica; assay: Antibacterial activity against anaerobic Bacteroides melaninogenicus 1856/28; assay type: functional; procedure, shortened: as §1
[3] = test system: Prevotella melaninogenica; assay: Antibacterial activity against anaerobic Bacteroides melaninogenicus 2736; assay type: functional; procedure, shortened: as §1
Bacteroides fragilis [4] = assay: Antibacterial activity against anaerobic Bacteroides fragilis 111; assay type: functional; procedure, shortened: as §1
Bacteroides fragilis [5] = assay: Antibacterial activity against anaerobic; assay type: functional; procedure, shortened: as §1
Bacteroides fragilis [6] = assay: Antibacterial activity against anaerobic Bacteroides fragilis 1936B; assay type: functional; procedure, shortened: as §1
Clostridioides difficile = assay: Antibacterial activity against anaerobic Clostridium difficile 2994 strain; assay type: functional; procedure, shortened: as §1
Clostridium perfringens = assay: Antibacterial activity against anaerobic Clostridium perfringens 81; assay type: functional
Procedure, shortened: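 Agar dilution MIC following NCCLS document M11-A2 (Vol. 10, no. 15), the method for antimicrobial testing of anaerobic bacteria; value reported as minimum inhibitory concentration.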

Clostridium septicum = assay: Antibacterial activity against anaerobic Clostridium septicum 1128; assay type: functional; procedure, shortened: as §1
Escherichia coli = assay: Antibacterial activity against aerobic Escherichia coli EC14; assay type: functional
Procedure, shortened: (§2)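 MIC by agar dilution following the NCCLS M7-A2 (2nd ed.) procedure for bacteria that grow aerobically.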

[7] = Antibacterial activity against anaerobic Eubacterium aerofaciens 1235; assay type: functional; details: Collinsella aerofaciens; procedure, shortened: as §1
Klebsiella aerogenes = assay: Antibacterial activity against aerobic Enterobacter aerogenes C32; assay type: functional; procedure, shortened: as §2
[8] = Antibacterial activity against anaerobic Fusobacterium symbiosum 1470; assay type: functional, fusobacterium symbosium; procedure, shortened: as §1
[9] = test system: Fusobacterium necrophorum; assay: Antibacterial activity against anaerobic Fusobacterium necrophorum 6054A; assay type: functional; procedure, shortened: as §1
Haemophilus influenzae = assay: Antibacterial activity against aerobic Haemophilus influenzae RES 76; assay type: functional; procedure, shortened: as §2
Klebsiella pneumoniae = assay: Antibacterial activity against aerobic Klebsiella pneumoniae X26; assay type: functional; procedure, shortened: as §2
[10] = test system: Peptostreptococcus anaerobius; assay: Antibacterial activity against anaerobic Peptostreptococcus anaerobius 1451; assay type: functional; procedure, shortened: as §1
[11] = Antibacterial activity against anaerobic Peptostreptococcus intermedius 1264; assay type: functional; procedure, shortened: as §1
Pseudomonas aeruginosa = assay: Antibacterial activity against aerobic Pseudomonas aeruginosa X239 strain; assay type: functional; procedure, shortened: as §2
[12] = Antibacterial activity against anaerobic Peptococcus asaccharolyticus 1302; assay type: functional; details: Peptoniphilus asaccharolyticus; procedure, shortened: as §1
Anaerococcus prevotii = assay: Antibacterial activity against anaerobic Peptococcus prevoti 1281; assay type: functional; procedure, shortened: as §1
Cutibacterium acnes = assay: Antibacterial activity against anaerobic Propionibacterium acnes 79; assay type: functional; procedure, shortened: as §1
[13] = test system: Staphylococcus epidermidis; assay: Antibacterial activity against aerobic Staphylococcus epidermidis 222; assay type: functional; procedure, shortened: as §2
Streptococcus pneumoniae = assay: Antibacterial activity against aerobic Streptococcus pneumoniae PARK; assay type: functional; procedure, shortened: as §2
Staphylococcus aureus = assay: Antibacterial activity against aerobic Staphylococcus aureus X1.1 strain; assay type: functional; procedure, shortened: as §2
[14] = Area under plasma time curve determined in male rat; assay type: ADME, organism-based
Procedure, shortened: (§3)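 Male Sprague-Dawley rats given 20 mg/kg i.v. in saline through an indwelling jugular vein cannula, which was also used for serial blood sampling over 6 h. Plasma drug measured by agar well diffusion bioassay with Micrococcus luteus ATCC9241 (detection limit 3.2 μg/mL plasma). AUC by Simpson's rule.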

Bacteroides fragilis [15] = assay: Antibacterial activity against anaerobic Bacteroides fragilis 1877; assay type: functional; procedure, shortened: as §1
[16] = Maximum concentration reached following intravenous administration in male rat; assay type: ADME, organism-based; parameters: route intravenous; details: in vivo; procedure, shortened: as §3

Structure (SMILES)	MIC (Eikenella corrodens) [µg/mL]	MIC (Phocaeicola vulgatus) [µg/mL]	MIC [1] [µg/mL]	MIC [2] [µg/mL]	MIC [3] [µg/mL]	MIC (Bacteroides fragilis [4]) [µg/mL]	MIC (Bacteroides fragilis [6]) [µg/mL]	MIC (Clostridioides difficile) [µg/mL]	MIC (Clostridium perfringens) [µg/mL]	MIC (Clostridium septicum) [µg/mL]	MIC (Escherichia coli) [µg/mL]	MIC [7] [µg/mL]	MIC (Klebsiella aerogenes) [µg/mL]	MIC [8] [µg/mL]	MIC [9] [µg/mL]	MIC (Haemophilus influenzae) [µg/mL]	MIC (Klebsiella pneumoniae) [µg/mL]	MIC [10] [µg/mL]	MIC [11] [µg/mL]	MIC (Pseudomonas aeruginosa) [µg/mL]	other results
CO[C@@]1(NC(=O)Cc2cccs2)C(=O)N2C(C(=O)O)=C(COC(N)=O)CS[C@@H]21 [CEFOXITIN]	4 (≈ 9.36 µM)	8 (≈ 18.7 µM)	2 (≈ 4.68 µM)	4 (≈ 9.36 µM)	8 (≈ 18.7 µM)	8 (≈ 18.7 µM)	8 (≈ 18.7 µM)	32 (≈ 74.9 µM)	2 (≈ 4.68 µM)	4 (≈ 9.36 µM)	2 (≈ 4.68 µM)	8 (≈ 18.7 µM)	> 128	8 (≈ 18.7 µM)	≤ 0.5	2 (≈ 4.68 µM)	1 (≈ 2.34 µM)	2 (≈ 4.68 µM)	2 (≈ 4.68 µM)	> 128	MIC (Bacteroides fragilis [5]): 4 µg/mL (≈ 9.36 µM); MIC [12]: ≤ 0.5 µg/mL; MIC (Anaerococcus prevotii): 1 µg/mL (≈ 2.34 µM); MIC (Cutibacterium acnes): 2 µg/mL (≈ 4.68 µM); MIC [13]: 4 µg/mL (≈ 9.36 µM); MIC (Streptococcus pneumoniae): 0.5 µg/mL (≈ 1.17 µM); MIC (Staphylococcus aureus): 4 µg/mL (≈ 9.36 µM)
Nc1nc(/C(=N/OCCF)C(=O)N[C@@H]2C(=O)N3C(C(=O)O)=C(Sc4ncc([N+](=O)[O-])s4)CC[C@H]23)cs1	8 (≈ 14.3 µM)	1 (≈ 1.79 µM)	≤ 0.5	2 (≈ 3.59 µM)	1 (≈ 1.79 µM)	4 (≈ 7.17 µM)	4 (≈ 7.17 µM)	4 (≈ 7.17 µM)	1 (≈ 1.79 µM)	1 (≈ 1.79 µM)	0.5 (≈ 0.897 µM)	4 (≈ 7.17 µM)	1 (≈ 1.79 µM)	1 (≈ 1.79 µM)	≤ 0.5	0.008 (≈ 0.0143 µM)	0.008 (≈ 0.0143 µM)	≤ 0.5	≤ 0.5	> 128	AUC [14]: 11100 ng·h/mL; MIC (Bacteroides fragilis [15]): 1 µg/mL (≈ 1.79 µM); MIC [12]: ≤ 0.5 µg/mL; MIC (Anaerococcus prevotii): ≤ 0.5 µg/mL; MIC (Cutibacterium acnes): ≤ 0.5 µg/mL; MIC [13]: 1 µg/mL (≈ 1.79 µM); MIC (Streptococcus pneumoniae): 0.008 µg/mL (≈ 0.0143 µM); MIC (Staphylococcus aureus): 0.125 µg/mL (≈ 0.224 µM); Cmax [16]: 54.2 µg/mL
CO/N=C(\C(=O)N[C@@H]1C(=O)N2C(C(=O)O)=C(Sc3ncc(C#N)s3)CC[C@H]12)c1csc(N)n1	> 128	16 (≈ 31.6 µM)	4 (≈ 7.91 µM)	0.25 (≈ 0.494 µM)	32 (≈ 63.3 µM)	> 128	> 128	0.06 (≈ 0.119 µM)	0.25 (≈ 0.494 µM)	1 (≈ 1.98 µM)	0.5 (≈ 0.989 µM)	16 (≈ 31.6 µM)	0.5 (≈ 0.989 µM)	2 (≈ 3.96 µM)	0.25 (≈ 0.494 µM)	0.125 (≈ 0.247 µM)	0.25 (≈ 0.494 µM)	0.5 (≈ 0.989 µM)	0.03 (≈ 0.0593 µM)	128 (≈ 253 µM)	MIC (Bacteroides fragilis [15]): 16 µg/mL (≈ 31.6 µM); MIC [12]: 0.25 µg/mL (≈ 0.494 µM); MIC (Anaerococcus prevotii): 0.5 µg/mL (≈ 0.989 µM); MIC (Cutibacterium acnes): 0.03 µg/mL (≈ 0.0593 µM); MIC [13]: 1 µg/mL (≈ 1.98 µM); MIC (Streptococcus pneumoniae): 0.008 µg/mL (≈ 0.0158 µM); MIC (Staphylococcus aureus): 0.25 µg/mL (≈ 0.494 µM)
CO/N=C(\C(=O)N[C@@H]1C(=O)N2C(C(=O)O)=C(Sc3ncc(C(F)(F)F)s3)CC[C@H]12)c1csc(N)n1	128 (≈ 233 µM)	8 (≈ 14.6 µM)	4 (≈ 7.29 µM)	0.125 (≈ 0.228 µM)	32 (≈ 58.3 µM)	128 (≈ 233 µM)	128 (≈ 233 µM)	0.06 (≈ 0.109 µM)	0.06 (≈ 0.109 µM)	0.5 (≈ 0.911 µM)	0.25 (≈ 0.456 µM)	16 (≈ 29.2 µM)	0.5 (≈ 0.911 µM)	2 (≈ 3.65 µM)	0.25 (≈ 0.456 µM)	0.06 (≈ 0.109 µM)	0.03 (≈ 0.0547 µM)	0.5 (≈ 0.911 µM)	0.015 (≈ 0.0273 µM)	128 (≈ 233 µM)	MIC (Bacteroides fragilis [15]): 4 µg/mL (≈ 7.29 µM); MIC [12]: 0.125 µg/mL (≈ 0.228 µM); MIC (Anaerococcus prevotii): 0.5 µg/mL (≈ 0.911 µM); MIC (Cutibacterium acnes): 0.008 µg/mL (≈ 0.0146 µM); MIC [13]: 1 µg/mL (≈ 1.82 µM); MIC (Streptococcus pneumoniae): 0.008 µg/mL (≈ 0.0146 µM); MIC (Staphylococcus aureus): 0.25 µg/mL (≈ 0.456 µM)
CO[C@@]1(NC(=O)C2SC(=C(C(N)=O)C(=O)O)S2)C(=O)N2C(C(=O)O)=C(CSc3nnnn3C)CS[C@@H]21 (stereo partly specified) [CEFOTETAN]	8 (≈ 13.9 µM)	4 (≈ 6.95 µM)	1 (≈ 1.74 µM)	128 (≈ 222 µM)	128 (≈ 222 µM)	8 (≈ 13.9 µM)	8 (≈ 13.9 µM)	16 (≈ 27.8 µM)	1 (≈ 1.74 µM)	4 (≈ 6.95 µM)	0.125 (≈ 0.217 µM)	4 (≈ 6.95 µM)	8 (≈ 13.9 µM)	128 (≈ 222 µM)	> 128	1 (≈ 1.74 µM)	0.125 (≈ 0.217 µM)	128 (≈ 222 µM)	8 (≈ 13.9 µM)	> 128	MIC (Bacteroides fragilis [15]): 8 µg/mL (≈ 13.9 µM); MIC [12]: 1 µg/mL (≈ 1.74 µM); MIC (Anaerococcus prevotii): 8 µg/mL (≈ 13.9 µM); MIC (Cutibacterium acnes): 1 µg/mL (≈ 1.74 µM); MIC [13]: 16 µg/mL (≈ 27.8 µM); MIC (Streptococcus pneumoniae): 4 µg/mL (≈ 6.95 µM); MIC (Staphylococcus aureus): 8 µg/mL (≈ 13.9 µM)
CO/N=C(\C(=O)N[C@@H]1C(=O)N2C(C(=O)O)=C(Sc3ncc([N+](=O)[O-])s3)CC[C@H]12)c1csc(N)n1	8 (≈ 15.2 µM)	2 (≈ 3.81 µM)	≤ 0.5	4 (≈ 7.61 µM)	4 (≈ 7.61 µM)	8 (≈ 15.2 µM)	4 (≈ 7.61 µM)	2 (≈ 3.81 µM)	2 (≈ 3.81 µM)	≤ 0.5	0.5 (≈ 0.951 µM)	8 (≈ 15.2 µM)	2 (≈ 3.81 µM)	1 (≈ 1.9 µM)	≤ 0.5	0.06 (≈ 0.114 µM)	0.125 (≈ 0.238 µM)	≤ 0.5	≤ 0.5	> 128	MIC (Bacteroides fragilis [15]): 2 µg/mL (≈ 3.81 µM); MIC [12]: ≤ 0.5 µg/mL; MIC (Anaerococcus prevotii): ≤ 0.5 µg/mL; MIC (Cutibacterium acnes): ≤ 0.5 µg/mL; MIC [13]: 0.5 µg/mL (≈ 0.951 µM); MIC (Streptococcus pneumoniae): 0.008 µg/mL (≈ 0.0152 µM); MIC (Staphylococcus aureus): 0.125 µg/mL (≈ 0.238 µM)
CO/N=C(\C(=O)N[C@@H]1C(=O)N2C(C(=O)O)=C(Sc3ncc(S(C)(=O)=O)s3)CC[C@H]12)c1csc(N)n1	> 128	16 (≈ 28.6 µM)	2 (≈ 3.58 µM)	0.125 (≈ 0.224 µM)	32 (≈ 57.3 µM)	> 128	> 128	0.125 (≈ 0.224 µM)	0.25 (≈ 0.448 µM)	16 (≈ 28.6 µM)	0.06 (≈ 0.107 µM)	32 (≈ 57.3 µM)	0.25 (≈ 0.448 µM)	8 (≈ 14.3 µM)	0.008 (≈ 0.0143 µM)	0.015 (≈ 0.0269 µM)	0.03 (≈ 0.0537 µM)	0.5 (≈ 0.895 µM)	0.03 (≈ 0.0537 µM)	> 128	MIC (Bacteroides fragilis [15]): 32 µg/mL (≈ 57.3 µM); MIC [12]: 0.25 µg/mL (≈ 0.448 µM); MIC (Anaerococcus prevotii): 0.25 µg/mL (≈ 0.448 µM); MIC (Cutibacterium acnes): 0.03 µg/mL (≈ 0.0537 µM); MIC [13]: 1 µg/mL (≈ 1.79 µM); MIC (Streptococcus pneumoniae): 0.008 µg/mL (≈ 0.0143 µM); MIC (Staphylococcus aureus): 0.25 µg/mL (≈ 0.448 µM)
